GPR7 antag: human neuropeptides B/W receptor 1 antagonism | inhibition, % at 4.4 µM | GPR7-expressing cells, fluorescence antagonist assay | AID 1861 | P48145 | 290,000 tested, 1.1% active; in the data active = inhibition above about 16%, passing the limit was not always enough;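 note: cells stimulated with the agonist NPW; 0% = agonist with vehicle and 100% = vehicle without agonist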
TAAR1 ag: human TAAR1 agonism. Q96RJ0. CHO RD-HGA16 TAAR1, Fluo-8 calcium fluorescence; vehicle wells 0%, saturating PEA agonist 100%. activation, % at 3 µM. 360,000 tested, 0.99% active. AID 624467;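 active = activation above the mean activation of all test compounds in the run plus 3 SD, cut at about 38% in these data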
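Assay system: CHO-derived RD-HGA16 cells with stable Gα16 and human TAAR1; timing: 17-24 h seeding, 75 min 37 °C dye, 30 min RT; read-out: % activation from peak over basal fluorescence ratio, DMSO-to-PEA scaled; measured by: kinetic Fluo-8 calcium fluorescence; benchmarks: low control DMSO, high control PEA (EC100); doses: 3 µM single concentration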
zfTRPN1 agonist: activates the zebrafish TRPN1 channel. AID 1424. HEK293 zebrafish TRPN1-YFP, Fluo-8 calcium fluorescence; 100% = response to 87 µM carbachol. 220,000 tested, 0.18% active. activation, % at 3 µM;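 active = activation above its plate's cutoff, the mean activation of test wells on that plate plus 3 SD, cut at about 19% in these data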;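 note: 0% = DMSO alone and 100% = 87 µM carbachol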
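Control set: carbachol 87 µM as high control, DMSO as low control; system: HEK293 stable line with zebrafish TRPN1-YFP; read-out: % activation versus carbachol response; detection: intracellular calcium fluorescence with Fluo-8; doses: single test compound dose, 3 µM nominal, 0.3% DMSO; schedule: dye 1 h 37 °C plus 30 min RT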
TAAR1 antagonist: antagonists of human TAAR1; Q96RJ0; CHO RD-HGA16 TAAR1, Fluo-8 calcium fluorescence, antagonist; inhibition, % at 3 µM; 360,000 tested, 1.5% active; AID 624466;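 active = inhibition above a per-plate cutoff, the mean inhibition of test compounds on that plate plus 3 SD, cut at about 49% in these data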;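 note: 0% = DMSO plus EC80 beta-PEA response and 100% = DMSO alone without agonist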
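test system = CHO RD-HGA16 cells bearing hTAAR1 | replication = singlicate | controls = DMSO-only wells and EC80 β-PEA-stimulated wells | reagent = EC80 β-phenethylamine stimulus | read-out basis = percent inhibition of PEA-evoked calcium signal, max/basal emission ratio | schedule = seeding 17-24 h prior, 75-min 37 °C, 30-min RT dye loading | signal = kinetic Fluo-8 calcium fluorescence measurement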
LANA-H2A inh: blocks KSHV LANA binding to histone H2A/H2B; cell-free LANA-H2A/H2B peptide, fluorescence polarization; Q9QR71; inhibition, % (test concentration not listed); 320,000 tested, 0.6% active; in the data active = inhibition mostly above about 10%, no sharp cut-off; inactive = mostly below about 6.7%
TRPML3 ag: agonists of human TRPML3 channel; Q8TDD5; HEK293 TRPML3-YFP, Fluo-8 calcium fluorescence; 100% = the carbachol control signal; activation, % at 3 µM; 220,000 tested, 0.29% active;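 active = activation above its plate's cutoff, the mean activation of the plate's test wells plus 3 SD, cut at about 12% in these data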;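 note: 0% = DMSO only wells and 100% = carbachol wells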
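Material: HEK293 cells stably carrying human TRPML3-YFP; compound dosing: single dose, 3 µM final nominal compound, 0.3% DMSO final; incubation: 1-h 37 °C dye load, 5-s basal, 120-s post-compound reads; technique: Fluo-8 intracellular calcium fluorescence, excitation 470-495 nm, emission 515-575 nm; read-out basis: percent activation from peak-to-basal fluorescence ratio, scaled between DMSO and carbachol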
The depositor's hits bear a star; . = no result given; + = active, no number; ! = not active in a repeat. Compounds with a hit are over-represented: about 3.4% of the library has one in this group of screens.

SMILES	GPR7 antag	TAAR1 ag	zfTRPN1 agonist	TAAR1 antagonist	LANA-H2A inh	TRPML3 ag
CCOC(=O)c1ccc(NC(=O)c2nc[nH]c2C(=O)NCCCCCNC(=O)OC(C)(C)C)cc1	.	14	.	56*	-4	.
O=C1c2ccccc2-c2onc3ccc(NCCCn4ccnc4)c1c23	-6	.	-1	.	176*	-1
CCOC(=O)C1=C(C(=O)OCC)C2N(Cc3ccc(Br)cc3)c3ccccc3[C@@]23C[C@@H](C(=O)OC)N(S(=O)(=O)c2ccc(Br)cc2)C3=N1 (stereo not given in full)	.	0	.	-14	.	.
O=C(O)c1cccc(Cn2c(Cl)c(/C=N/NC(=O)c3ccccc3O)sc2=O)c1	-4	0	-1	-7	15*	1
CN(C)C(CNC(=O)c1ccc(Cl)c(S(=O)(=O)N2CCCCCC2)c1)c1ccccc1 (stereo not given)	.	25	.	-19	15*	.
c1ccc(CCCNc2ncnc3nc[nH]c23)cc1	-6	5	2	8	-4	1
O=C(Cc1ccc(Br)cc1)Nc1ncc([N+](=O)[O-])s1	20	8	21*	5	0	14*
N#Cc1cnc(NN)nc1	3	0	1	-3	165*	0
O=C(NCc1cccnc1)c1ccc(COc2ccc(Cl)cc2Cl)o1	-3	6	4	4	-2	2
CCCCCCCCn1ccc(=N)cc1	-2	0	1	7	5	0
COc1ccc2nc(NC(=O)CSC(C)C(=O)Nc3cc(C)on3)sc2c1 (stereo not given)	.	2	.	-8	17*	.
COc1ccc(NC(=O)CN(C)C(=O)c2cc(-c3cccs3)nn2-c2ccccc2)cc1	.	9	.	55*	8	.
O=C(O)CCCCCCCC(=O)O	5	2	0	-6	31*!	0
CCOc1ccc(N(C(=O)c2snc(C(N)=O)c2N)C(C(=O)NCC2CCCO2)c2ccc(C)o2)cc1 (stereo not given)	-17	-5	.	-16	.	.
COc1ccccc1NC(=S)NCCc1ccc(F)cc1	-4	9	0	3	6	0
COc1ccc(-c2nc(NC(=O)c3[nH]c(C)c(C(C)=O)c3C)sc2C)cc1	-7	46*	2	88*	4	1
CCN1C(=NCC(C)C)N[C@@H](c2cccc(C(F)(F)F)c2)C(C(=O)OC)=C1C	20	6	.	14	13*	.
CC(=O)c1c(C)n(-c2cccc(Cl)c2)c2ccc(O)cc12	15	4	.	51*	3	.
Cn1c(=O)c2c(ncn2CC(=O)Nc2nc(-c3ccccc3Cl)cs2)n(C)c1=O	-7	39*	1	19	3	1
Nc1[nH]c(C(=O)c2ccccc2)c(-c2ccccc2)c1C(=O)NCCc1c[nH]c2ccccc12	.	8	.	17	.	.
CCc1ccc(C(C(=O)NC2CCCCC2)N(C(=O)c2csnn2)C2CC2)cc1 (stereo not given)	-3	-3	.	6	0	.
CC(C)(C)S(=O)(=O)N1C[C@H]2CC(=O)C=C2[C@@H]1CCO	.	2	.	-10	.	.
CCN1C(=O)c2ccc(C(=O)Nc3nccs3)cc2C1=O	-12	3	0	17	2	0
CCC(C)[C@H](NC(=O)C1CC(=O)N(c2ccc3c(c2)OCCO3)C1)C(=O)N1CCCCC1 (stereo not given in full)	-7	4	.	-12	1	.
CO/N=C/c1ccc(N2CCN(C(=O)c3cccc(C(F)(F)F)c3)CC2)c([N+](=O)[O-])c1	7	22	3	54*	-4	1
SMILES	GPR7 antag	TAAR1 ag	zfTRPN1 agonist	TAAR1 antagonist	LANA-H2A inh	TRPML3 ag
CC1CCN(CCCOc2ccc(Br)cc2Cl)CC1	7	39*	3	2	-6	2
Cc1cc(=O)n2nc(N3CCC(C(=O)NCC(C)c4ccccc4)CC3)sc2n1 (stereo not given)	-16	4	.	-19	-1	.
CCn1c(SCC(=O)N2CCN(c3ccccc3)CC2)nc2c(c1=O)SC(C)C2 (stereo not given)	-3	-2	0	-38	-4	-1
O=C(C1CC(=O)N(c2ccc(Cl)cc2)C1)N1CCOCC1 (stereo not given)	-8	1	.	6	28*	.
COc1ccccc1N1CCN(C(=O)c2cc3cc(F)ccc3[nH]2)CC1	12	4	.	-7	-4	.
CN(C)c1ccc(/C=C/C(=O)c2ccc(O)cc2)cc1	.	49*	.	31	.	.
CCC(C)Oc1nc(C)cc(C)c1S(=O)(=O)c1ccccc1C (stereo not given)	-5	2	-1	12	4	42*
COc1cccc(CNC(=O)Cc2csc(NC(=O)Nc3ccccc3OC)n2)c1	.	11	.	50*	4	.
Cc1nc(NC(=O)c2ccccc2O)sc1C	-6	0	.	-12	-3	.
O=C1NC(=S)/C(=C\c2ccc(-c3ccccc3Cl)o2)S1	-5	9	3	50*	1	3
CC(C)(C)N(Cc1ccccc1)C(=O)c1ccc(Br)o1	7	5	-3	-29	9.6*	-1
CC(C)n1c(CNC(=O)c2ccccc2F)nnc1SCC(=O)c1ccc(F)cc1	.	39*	.	-16	.	.
Cc1cc(NC(=O)c2cccnc2Cl)ccc1NC(=O)c1cc2ccccc2o1	-3	40*	.	24	-2	.
COc1ccc(-c2ccc(C(=O)Nc3cccc(NS(C)(=O)=O)c3)c3occc23)c(C)c1	.	3	.	71*	.	.
COC(=O)C(Cc1ccc(O)cc1)NS(=O)(=O)Cc1ccccc1 (stereo not given)	.	3	.	-30	.	.
O=C(COc1cccc(Cl)c1Cl)NC1CC1	.	8	.	3	1	.
CC(=O)OC[C@]12CC[C@H]3[C@@](C)(CC[C@H]4C(C)(C)CCC[C@]34C)[C@@H]1CC(C1=CC(=O)OC1O)O2 (stereo not given in full)	.	1	.	60*	.	.
COc1ccc(CNC(=O)c2cccc(NC(=O)CC3SC(N4CCCCC4)=NC3=O)c2)cc1 (stereo not given)	.	4	.	-4	2	.
CCOCCCNC(=O)C(NC(=O)c1ccccn1)c1ccc(C)cc1 (stereo not given)	0	4	1	-4	12*	-1
COCc1[nH]nc2c1C(c1ccc(C)cc1)N(Cc1ccccc1)C2=O (stereo not given)	.	0	.	-10	.	.
CC(=O)c1cccc(OCC(=O)N(C)CC(=O)Nc2ccc(F)cc2)c1	2	4	2	-24	17*	0
COC(=O)Cc1nnn2c1[C@H](C)[C@@H](OC)c1cccc(Cl)c1-2	.	0	.	5	.	.
Cc1ccc(C(=O)Oc2cc(N)n(S(=O)(=O)c3ccc(C)cc3)n2)cc1	-13	7	-2	-19	3	-1
CC(Sc1ncn[nH]1)C(=O)Nc1ccc(Cl)cn1 (stereo not given)	.	0	.	-7	4	.
CC(C)c1ccc(CC(=O)N2CCC2(C)C(=O)NCCC#N)cc1 (stereo not given)	.	4	.	-16	.	.

Screens (PubChem BioAssay)
